Measurements from ChEMBL document CHEMBL2390866, “Novel pyrimidoazepine analogs as serotonin 5-HT(2A) and 5-HT(2C) receptor ligands for the treatment of obesity” (Eur J Med Chem, 2013).

How the values were obtained:
[1] = target: T1, 5-hydroxytryptamine receptor 2A (Homo sapiens, UniProt P28223); assay: Displacement of [3H]-ketanserin from human recombinant 5HT-2A receptor expressed in CHOK1 cell membranes at 10 uM after 60 mins relative to control; conditions: CHO-K1
In short: (§1)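 Buffer was 50 mM Tris-HCl pH 7.4 with 5 mM CaCl2 and 0.1% ascorbic acid. Test compound added at a range of concentrations.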

[2] = target: T2, 5-hydroxytryptamine receptor 2C (Homo sapiens, UniProt P28335); assay: Displacement of [3H]-mesulergine from human recombinant 5HT-2C receptor expressed in CHOK1 cell membranes after 30 mins; set-up: species or system CHO-K1
T2 sequence (P28335 whole entry): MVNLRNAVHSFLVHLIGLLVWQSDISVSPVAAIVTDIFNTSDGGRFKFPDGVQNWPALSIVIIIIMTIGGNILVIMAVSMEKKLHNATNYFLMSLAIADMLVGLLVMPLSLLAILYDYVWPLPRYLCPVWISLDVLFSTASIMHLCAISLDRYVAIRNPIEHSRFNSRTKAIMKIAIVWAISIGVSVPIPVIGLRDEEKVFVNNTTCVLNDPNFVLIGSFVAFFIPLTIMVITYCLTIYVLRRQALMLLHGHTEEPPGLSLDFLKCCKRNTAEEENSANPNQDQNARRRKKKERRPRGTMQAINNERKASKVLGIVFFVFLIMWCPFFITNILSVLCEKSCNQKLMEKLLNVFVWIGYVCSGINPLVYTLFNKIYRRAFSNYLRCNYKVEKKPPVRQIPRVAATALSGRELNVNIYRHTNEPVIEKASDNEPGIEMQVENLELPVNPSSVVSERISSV
In short: (§2)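 Frozen CHO-K1 membranes expressing recombinant human 5-HT2C incubated with 1 nM [3H]mesulergine in 50 mM Tris-HCl pH 7.4 containing 0.1% ascorbic acid and pargyline. Mianserin defined nonspecific binding.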

[3] = target: T3, 5-hydroxytryptamine receptor 2C (Homo sapiens) (UniProt P28335); assay: Displacement of [3H]-mesulergine from human recombinant 5HT-2C receptor expressed in CHOK1 cell membranes at 10 uM after 30 mins relative to control; conditions: CHO-K1; in short: as §2
T3 sequence (whole entry): T2 sequence (P28335 whole entry)

[4] = target: T1, 5-hydroxytryptamine receptor 2A; assay: Displacement of [3H]-ketanserin from human recombinant 5HT-2A receptor expressed in CHOK1 cell membranes after 60 mins; set-up: species or system CHO-K1; in short: as §1
[5] = target: T1, 5-hydroxytryptamine receptor 2A; assay: Antagonist activity at serotonin-activated human recombinant 5HT-2A receptor expressed in HEK293 cells assessed as decrease in intracellular calcium level after 5 mins measured for 1 min by fluorescence assay; assay type: functional, cell-based; conditions: read-out: EC50 (the source's name)
In short: (§3)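 Cells were washed with HBSS/20 mM HEPES, then loaded 50 min with Fluo-4 NW dye in HBSS with 2.5 mM probenecid. Compound was added for 5 min at 37 °C, then serotonin; fluorescence followed 1 min. Run in duplicate or quadruplicate, repeated several times; IC50 by nonlinear regression.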

Mus musculus [6] = assay: Antiobesity activity in C57BL/6 mouse assessed as inhibition of body weight gain at 50 mg/kg, ip measured after 2 to 12 hrs relative to vehicle-treated control; assay type: functional; conditions: C57BL/6, ip, route intraperitoneal
Mus musculus [7] = assay: Antiobesity activity in C57BL/6 mouse assessed as inhibition of food intake at 50 mg/kg, ip measured after 2 to 12 hrs relative to vehicle-treated control; assay type: functional; conditions: C57BL/6, ip, route intraperitoneal
In short: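 Male mice were acclimated 1 week at 23 ± 3 °C and 50 ± 20% humidity, then fasted 24 h. They were dosed once intraperitoneally with vehicle or compound: 50 mg/kg in C57BL/6, or 12.5, 25 or 50 mg/kg in B6.V-Lep^ob/J. Food intake was measured at 2, 6 and 12 h versus vehicle control.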

[8] = target: T2, 5-hydroxytryptamine receptor 2C; assay: Agonist activity at serotonin-activated human recombinant 5HT-2C receptor expressed in HEK293 cells assessed as increase in intracellular calcium level after 5 mins measured for 1 min by fluorescence assay; assay type: functional, cell-based
[9] = target: T2, 5-hydroxytryptamine receptor 2C; assay: Antagonist activity at serotonin-activated human recombinant 5HT-2C receptor expressed in HEK293 cells assessed as decrease in intracellular calcium level after 5 mins measured for 1 min by fluorescence assay; assay type: functional, cell-based; conditions: read-out: EC50 (the source's name)
In short: as §3, with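 “Intracellular calcium read on HEK293 cells stably expressing human receptor, seeded 10,000 cells/well and grown 24 h at 37 °C, 5% CO2. Cells” for “Cells”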

T1 sequence (P28223 whole entry): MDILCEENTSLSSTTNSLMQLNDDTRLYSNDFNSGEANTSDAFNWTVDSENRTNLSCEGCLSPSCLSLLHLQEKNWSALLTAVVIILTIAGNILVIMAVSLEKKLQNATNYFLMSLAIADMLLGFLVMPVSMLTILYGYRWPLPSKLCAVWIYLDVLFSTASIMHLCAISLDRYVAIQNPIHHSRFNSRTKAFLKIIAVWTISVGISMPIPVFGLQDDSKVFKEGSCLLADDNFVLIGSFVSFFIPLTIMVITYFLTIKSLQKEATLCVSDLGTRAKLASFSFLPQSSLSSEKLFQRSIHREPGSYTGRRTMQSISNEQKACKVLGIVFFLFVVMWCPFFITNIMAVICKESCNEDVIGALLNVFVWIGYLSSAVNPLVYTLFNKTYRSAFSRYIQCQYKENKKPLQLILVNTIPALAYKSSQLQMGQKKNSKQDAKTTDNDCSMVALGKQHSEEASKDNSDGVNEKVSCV

Compound	inhibition [1] [%]	IC50 [2] [nM]	inhibition [3] [%]	IC50 [4] [nM]	IC50 [5] [nM]	inhibition in vivo at 50 mg/kg (Mus musculus [6]) [%]	inhibition in vivo at 50 mg/kg (Mus musculus [7]) [%]	EC50 [8] [µM]	IC50 [9] [nM]
CC1CCN(c2nc(Nc3ccc(F)cc3)c3cn[nH]c3n2)CC1	83	1500	86	3670	–	–	–	–	–
Fc1ccc(Nc2nc(NCCN3CCOCC3)nc3[nH]ncc23)cc1	51	> 10000	35	9740	–	–	–	–	–
COCCCNc1nc(Nc2ccc(F)cc2)c2cn[nH]c2n1	67	> 10000	28	5280	–	–	–	–	–
Fc1ccc(Nc2nc(N3CCCCC3)nc3[nH]ncc23)cc1	86	1300	89	2200	–	–	–	–	–
c1ccc(Cc2nc3c(c(N4CCSCC4)n2)CCNCC3)cc1	–	333	–	1270	96.3	12	18.4	–	–
CN1CCN(c2nc3c(c(N4CCOCC4)n2)CCNCC3)CC1	–	> 10000	–	> 10000	–	–	–	9.6	–
COc1cccc(Nc2nc(N3CCN(c4ccc(F)cc4)CC3)nc3[nH]ncc23)c1	100	1080	85	350	–	–	–	–	–
COCCNc1nc(Nc2ccc(F)cc2)c2cn[nH]c2n1	25	> 10000	18	> 10000	–	–	–	–	–
COc1ccc(Nc2nc(N3CCN(c4ccc(F)cc4)CC3)nc3[nH]ncc23)cc1	92	1180	86	696	–	–	–	–	–
CNc1nc(N2CCN(C)CC2)nc2c1CCNCC2	–	> 10000	–	> 10000	1200	–	–	–	–
Fc1ccc(Nc2nc(NC3CCCC3)nc3[nH]ncc23)cc1	72	> 10000	35	4500	–	–	–	–	–
OCCCNc1nc(Nc2ccc(F)cc2)c2cn[nH]c2n1	26	> 10000	5	> 10000	–	–	–	–	–
CCN(CC)c1nc(Nc2cccc(OC)c2)c2cn[nH]c2n1	87	5420	61	2080	–	–	–	–	–
CCN(CC)c1nc(N2CCN(C)CC2)nc2c1CCNCC2	–	> 10000	–	> 10000	2900	9.01	4.17	–	–
Fc1ccc(Nc2nc(N3CCN(c4ccccc4)CC3)nc3[nH]ncc23)cc1	100	416	88	27.2	–	–	–	–	–
Fc1ccc(Nc2nc(N3CCOCC3)nc3[nH]ncc23)cc1	83	2070	81	2620	–	–	–	–	–
Fc1ccc(Nc2nc(Cc3ccccc3)nc3c2CCNCC3)cc1	–	8.5	–	1.95	–	–	–	–	2.6
CCNc1nc(Nc2ccccc2)c2cn[nH]c2n1	6	> 10000	15	> 10000	–	–	–	–	–
CN(C)c1nc(Nc2ccc(F)cc2)c2cn[nH]c2n1	79	4030	66	4880	–	–	–	–	–
Fc1ccc(Nc2nc(NC3CCCCC3)nc3[nH]ncc23)cc1	73	5710	62	3670	–	–	–	–	–
CN1CCN(c2nc(Nc3ccccc3)c3cn[nH]c3n2)CC1	100	86.9	100	25.1	–	–	–	–	–
CCN(CC)c1nc(Nc2ccccc2C)c2cn[nH]c2n1	66	242	88	4580	–	–	–	–	–
COc1ccc(Nc2nc(Cc3ccccc3)nc3c2CCNCC3)cc1	–	269	–	57.4	–	–	–	–	–
CN1CCN(c2nc(Nc3ccc(Cl)cc3)c3cn[nH]c3n2)CC1	100	29.4	100	28.8	–	–	–	–	–

Compound	inhibition [1] [%]	IC50 [2] [nM]	inhibition [3] [%]	IC50 [4] [nM]	IC50 [5] [nM]	inhibition in vivo at 50 mg/kg (Mus musculus [6]) [%]	inhibition in vivo at 50 mg/kg (Mus musculus [7]) [%]	EC50 [8] [µM]	IC50 [9] [nM]
CCN(CC)c1nc(Nc2ccc(F)cc2)c2cn[nH]c2n1	84	3310	76	4530	–	–	–	–	–
CCN(CC)c1nc(Nc2ccc(C)c(C)c2)c2cn[nH]c2n1	85	8490	52	2750	–	–	–	–	–
Fc1ccc(Nc2nc(N3CCN(c4ccc(F)cc4)CC3)nc3[nH]ncc23)cc1	94	148	96	17.9	–	–	–	–	–
COc1cccc(Nc2nc(N3CCN(C)CC3)nc3c2CCNCC3)c1	–	2850	–	> 10000	–	–	–	–	2300
CCNc1nc(N2CCN(C)CC2)nc2c1CCNCC2	–	> 10000	–	> 10000	–	–	–	> 10	–
CN1CCN(c2nc(Nc3ccc(F)cc3)c3cn[nH]c3n2)CC1	100	85.8	100	24.2	–	–	–	–	–
CCCNc1nc(Nc2ccccc2)c2cn[nH]c2n1	30	> 10000	29	> 10000	–	–	–	–	–
Cc1ccc(CNc2nc(Nc3ccc(F)cc3)c3cn[nH]c3n2)cc1	93	5830	66	947	–	–	–	–	–
CN1CCN(c2nc3c(c(N(C)C)n2)CCNCC3)CC1	–	> 10000	–	> 10000	–	12.2	12.5	1.2	–
CC1CC(C)CN(c2nc(Nc3ccc(F)cc3)c3cn[nH]c3n2)C1 (configuration not stated)	75	3820	67	5870	–	–	–	–	–
CCN(CC)c1nc(Nc2ccc(Cl)cc2)c2cn[nH]c2n1	86	991	80	1890	–	–	–	–	–
COc1nc(N2CCN(C)CC2)nc2c1CCNCC2	–	> 10000	–	> 10000	–	–	–	–	–
CNc1nc(Nc2ccc(F)cc2)c2cn[nH]c2n1	49	7790	51	> 10000	–	–	–	–	–
CN1CCN(c2nc3c(c(OCc4ccco4)n2)CCNCC3)CC1	–	1260	–	2630	–	–	–	–	–
Fc1ccc(Nc2nc(N3CCN(Cc4ccccc4)CC3)nc3[nH]ncc23)cc1	100	836	96	52.2	–	–	–	–	–
CN1CCc2nc(N3CCN(C)CC3)nc(Nc3ccc(F)cc3)c2CC1	–	779	–	684	–	–	–	–	–
CN1CCN(c2nc3c(c(N4CCSCC4)n2)CCNCC3)CC1	–	> 10000	–	> 10000	687	-15	2.1	> 10	–
CCNc1nc(Nc2ccc(F)cc2)c2cn[nH]c2n1	39	> 10000	23	> 10000	–	–	–	–	–
C=CCNc1nc(Nc2ccc(F)cc2)c2cn[nH]c2n1	60	> 10000	41	6580	–	–	–	–	–
COc1ccccc1N1CCN(c2nc(Nc3ccc(F)cc3)c3cn[nH]c3n2)CC1	93	1730	78	1380	–	–	–	–	–
COc1cccc(Nc2nc(N3CCN(C)CC3)nc3[nH]ncc23)c1	100	7.8	100	9.1	–	–	–	–	–
Fc1ccc(Nc2nc(NCc3ccccc3)nc3[nH]ncc23)cc1	85	2590	82	1270	–	–	–	–	–
OCCN1CCN(c2nc(Nc3ccc(F)cc3)c3cn[nH]c3n2)CC1	100	494	97	163	–	–	–	–	–
CN1CCN(c2ncc3c(n2)CCNCC3)CC1	–	> 10000	–	> 10000	–	–	–	–	–
